These results are taken from BindingDB's records for doi:10.1016/j.bmc.2008.08.048 (National Institute of Diabetes and Digestive and Kidney …, 2008).

This assay addresses Transient receptor potential cation channel subfamily V member 1 (Rattus norvegicus, UniProt O35433). As to the kind of experiment: Agonist-enhancing activity at TRPV1 receptor in E15 rat primary dorsal root ganglion cells assessed as capsaicin-induced 45Ca2+ influx by microplate liquid scintillation counter. The gist of the method:
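E15 rat DRG cultures grown 5–6 days at 35°C. Uptake with capsaicin ~0.5 µM, 10 min at 20°C, 0.5 µCi/well 45Ca2+ in Tris-HBSS pH 7.5. Compound up to 50 µM, 0.2% DMSO, from 25 mM stocks. Counts normalized to in-plate capsaicin-only wells (100%, 4 wells). Variable-slope sigmoid fit gave EC50, Hill slope and ΔEmax.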

Chain of Transient receptor potential cation channel subfamily V member 1 (O35433 whole entry): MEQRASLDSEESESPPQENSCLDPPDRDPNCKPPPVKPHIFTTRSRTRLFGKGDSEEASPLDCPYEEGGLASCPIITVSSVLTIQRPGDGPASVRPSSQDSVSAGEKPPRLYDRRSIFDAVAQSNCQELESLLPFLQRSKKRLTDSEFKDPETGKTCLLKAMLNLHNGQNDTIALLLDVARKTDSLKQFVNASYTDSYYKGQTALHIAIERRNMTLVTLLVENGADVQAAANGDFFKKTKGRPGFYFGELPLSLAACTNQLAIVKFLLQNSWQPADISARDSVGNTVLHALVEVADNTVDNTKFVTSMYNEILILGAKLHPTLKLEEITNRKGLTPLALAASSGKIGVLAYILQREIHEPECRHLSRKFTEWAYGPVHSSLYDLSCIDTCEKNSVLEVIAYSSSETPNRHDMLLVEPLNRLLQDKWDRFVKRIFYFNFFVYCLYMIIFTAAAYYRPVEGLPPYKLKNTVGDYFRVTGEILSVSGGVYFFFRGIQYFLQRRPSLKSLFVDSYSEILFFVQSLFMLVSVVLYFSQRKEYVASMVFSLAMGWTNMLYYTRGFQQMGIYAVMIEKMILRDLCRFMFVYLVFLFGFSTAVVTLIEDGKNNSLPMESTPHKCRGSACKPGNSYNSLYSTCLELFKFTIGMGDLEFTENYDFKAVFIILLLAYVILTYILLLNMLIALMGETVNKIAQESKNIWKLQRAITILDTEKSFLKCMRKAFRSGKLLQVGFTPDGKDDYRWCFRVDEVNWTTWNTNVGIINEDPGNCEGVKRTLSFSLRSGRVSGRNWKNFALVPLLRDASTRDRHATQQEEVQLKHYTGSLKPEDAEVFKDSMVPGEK

For `CCOC(=O)C1=C(c2cccc(Cl)c2)N=C(C)C(C(=O)OCC)C1CC` (single isomer, unassigned; (+)) [3,5-diethyl-2-methyl-4-ethyl-6-(3-chlorophenyl)-1,4-(+)-dihydropyridine-3,5-dicarboxylate], the EC50 was 17 µM.
